# Test results from ChEMBL document CHEMBL1149711, “Novel indanyl-substituted imidazo[1,2-a]pyridines as potent reversible inhibitors of the gastric H+/K+-ATPase” (Bioorg Med Chem Lett, 2007).
# Legend:
# [1] = Inhibition of H+/K+ ATPase in hog gastric mucosa by competitive binding assay; format: tissue-based, Sus scrofa
# Summary of the method: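 Competitive binding assay using H+/K+-ATPase prepared from hog gastric mucosa; activity reported as −log IC50.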
# [2] = Dissociation constant, pKa of the compound; format: physicochemical
# Summary of the method: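 Potentiometric co-solvent titration in 0.15 mol/L KCl over pH 2.0–11.0 at 25 °C. Methanol co-solvent at varying proportions; 0.5 mol/L KOH and HCl as titrants. Aqueous pKa obtained by linear extrapolation to 0% co-solvent (Yasuda–Shedlovsky plot).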
# [3] = Lipophilicity, log P of the compound; format: physicochemical; details: octanol/water
# [4] = Lipophilicity, log D at pH 7.4; format: physicochemical; details: buffer
Structure (SMILES),Log IC50 [1],pKa [2],logP [3],logD [4]
Cc1nc2c(N[C@H]3c4ccccc4C[C@@H]3O)cc(C(=O)N(C)C)cn2c1C,-6.3,6.24,2.85,2.82
COCCNC(=O)c1cc(N[C@H]2c3ccccc3C[C@@H]2O)c2nc(C)c(C)n2c1,-4.7,6.01,3.43,3.41
COc1cccc2c1[C@H](Oc1cc(C(=O)N(C)C)cn3c(C)c(C)nc13)[C@@H](O)C2,-5.7,6.27,2.3,2.27
CCc1cccc(C)c1CNc1cc(C(N)=O)cn2c(C)c(C)nc12,-6.2,6.1,4.95,4.93
Cc1nc2c(N[C@H]3c4ccccc4C[C@@H]3O)cc(C(N)=O)cn2c1C,-4.8,5.97,3.11,3.09
CNC(=O)c1cc(N[C@H]2c3ccccc3C[C@@H]2O)c2nc(C)c(C)n2c1,-5.4,5.97,3.4,3.39
Cc1cccc2c1[C@H](Oc1cc(C(=O)N(C)C)cn3c(C)c(C)nc13)[C@@H](O)C2,-6.9,6.22,2.59,2.56
Cc1nc2c(O[C@H]3c4ccccc4C[C@@H]3O)cc(C(=O)N(C)C)cn2c1C,-5.7,6.21,2.2,2.16
